Laboratory results as given in ChEMBL document CHEMBL3616420, “Nitrogenated honokiol derivatives allosterically modulate GABAA receptors and act as strong partial agonists” (Bioorg Med Chem, 2015).
The source made the active and inactive calls. No cut-off for these calls is given here.

Columns and labels:
Type in all cases: cell-based
[1] = target: T1, GABA-A receptor; alpha-1/beta-2/gamma-2 (Homo sapiens) (UniProt P14867+P47870+P18507); assay: Partial agonist activity at GABAAalpha1beta2gamma2s receptor (unknown origin) expressed in Xenopus laevis oocytes assessed as induction of chloride current by two-microelectrode voltage-clamp method relative to GABA
Procedure, shortened: (§1)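 Stage V–VI Xenopus laevis oocytes, defolliculated with 2 mg/mL collagenase, were injected with subunit cRNAs (approx. 300–3000 pg/nL/subunit) and stored at +18 °C in modified ND96 (pH 7.4). Chloride currents were recorded by two-microelectrode voltage clamp at +21 °C, holding potential −70 mV. Washout was 1.5 min at low compound concentrations and 30 min at high ones. Curves were fitted to a Hill equation. Values are mean ± SE from at least 3 oocytes and 2 batches.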

[2] = target: T1, GABA-A receptor; alpha-1/beta-2/gamma-2 (Homo sapiens); assay: Allosteric modulation of GABAAalpha1beta2gamma2s receptor (unknown origin) expressed in Xenopus laevis oocytes assessed as potentiation of GABA-induced chloride current by two-microelectrode voltage-clamp method relative to GABA; procedure, shortened: as §1
[3] = target: T2, GABA-A receptor; alpha-1/beta-2/gamma-2 (Homo sapiens, UniProt P14867+P18507+P47870); assay: Allosteric modulation of GABAAalpha1beta2gamma2s receptor (unknown origin) expressed in Xenopus laevis oocytes assessed as potentiation of GABA-induced chloride current by two-microelectrode voltage-clamp method; procedure, shortened: as §1
T2 sequence (P14867 whole entry): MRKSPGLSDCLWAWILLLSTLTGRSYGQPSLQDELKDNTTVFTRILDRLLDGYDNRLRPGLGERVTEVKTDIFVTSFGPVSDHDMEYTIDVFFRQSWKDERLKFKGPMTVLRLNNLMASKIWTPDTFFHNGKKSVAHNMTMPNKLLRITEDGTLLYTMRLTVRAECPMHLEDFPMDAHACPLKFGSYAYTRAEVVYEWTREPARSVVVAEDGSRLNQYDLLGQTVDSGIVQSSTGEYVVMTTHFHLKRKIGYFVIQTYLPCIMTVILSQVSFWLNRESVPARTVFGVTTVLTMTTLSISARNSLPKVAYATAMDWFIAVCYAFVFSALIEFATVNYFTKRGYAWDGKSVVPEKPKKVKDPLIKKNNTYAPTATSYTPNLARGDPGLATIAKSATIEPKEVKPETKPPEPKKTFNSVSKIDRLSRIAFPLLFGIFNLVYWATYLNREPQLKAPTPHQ
T2 sequence (P47870 whole entry): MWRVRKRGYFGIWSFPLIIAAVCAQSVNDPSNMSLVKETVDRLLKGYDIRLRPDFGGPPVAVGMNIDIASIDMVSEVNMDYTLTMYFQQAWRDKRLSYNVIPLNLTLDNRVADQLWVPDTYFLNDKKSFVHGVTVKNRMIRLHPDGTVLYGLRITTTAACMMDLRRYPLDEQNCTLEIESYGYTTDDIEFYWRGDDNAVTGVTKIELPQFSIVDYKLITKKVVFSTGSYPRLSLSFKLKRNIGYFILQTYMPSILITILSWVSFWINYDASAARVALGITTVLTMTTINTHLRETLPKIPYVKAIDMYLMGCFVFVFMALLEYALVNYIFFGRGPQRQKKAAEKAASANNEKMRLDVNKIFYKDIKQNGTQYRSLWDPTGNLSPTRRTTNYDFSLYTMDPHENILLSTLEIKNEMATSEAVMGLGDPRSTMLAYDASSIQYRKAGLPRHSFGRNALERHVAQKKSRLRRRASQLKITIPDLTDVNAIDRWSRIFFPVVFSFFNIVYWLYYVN
T2 sequence (P18507 whole entry): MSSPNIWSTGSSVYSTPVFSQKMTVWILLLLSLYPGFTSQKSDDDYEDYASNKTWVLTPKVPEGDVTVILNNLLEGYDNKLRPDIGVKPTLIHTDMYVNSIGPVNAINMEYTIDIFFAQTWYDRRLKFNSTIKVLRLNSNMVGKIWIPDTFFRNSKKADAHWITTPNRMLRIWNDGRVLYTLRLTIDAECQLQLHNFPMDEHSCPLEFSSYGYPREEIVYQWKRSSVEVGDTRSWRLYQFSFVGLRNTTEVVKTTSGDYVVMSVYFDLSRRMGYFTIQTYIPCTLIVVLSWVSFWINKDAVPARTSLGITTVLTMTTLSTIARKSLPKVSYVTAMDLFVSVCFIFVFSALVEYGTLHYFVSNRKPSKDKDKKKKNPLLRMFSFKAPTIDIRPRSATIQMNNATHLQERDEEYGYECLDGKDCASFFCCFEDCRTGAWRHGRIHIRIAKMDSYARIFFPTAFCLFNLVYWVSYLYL

[4] = target: T1, GABA-A receptor; alpha-1/beta-2/gamma-2 (Homo sapiens); assay: Partial agonist activity at GABAAalpha1beta2gamma2s receptor (unknown origin) expressed in Xenopus laevis oocytes assessed as potentiation of GABA-induced chloride current at 100 uM by two-microelectrode voltage-clamp method
Procedure, shortened: (§2)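 Stage V–VI Xenopus oocytes were injected with 10–50 nL of DEPC-treated water carrying each GABAA subunit cRNA at about 300–3000 pg/nL/subunit. Oocytes were kept at +18 °C in modified ND96 (pH 7.4). Chloride currents were recorded by two-microelectrode voltage clamp at +21 °C, holding at −70 mV. Washout was lengthened at high drug concentrations. Values are mean SE from ≥3 oocytes and ≥2 batches.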

[5] = target: T1, GABA-A receptor; alpha-1/beta-2/gamma-2 (Homo sapiens); assay: Allosteric modulation of GABAAalpha1beta2gamma2s receptor (unknown origin) expressed in Xenopus laevis oocytes assessed as potentiation of GABA-induced chloride current at 100 uM by two-microelectrode voltage-clamp method; procedure, shortened: as §2
[6] = target: T2, GABA-A receptor; alpha-1/beta-2/gamma-2; assay: Partial agonist activity at GABAAalpha1beta2gamma2s receptor (unknown origin) expressed in Xenopus laevis oocytes assessed as induction of chloride current by two-microelectrode voltage-clamp method

Row | Activity [1] | Emax [2] [%] | EC50 [3] [µM] | Compound | Activity [4] | Activity [5] | Emax [1] [%] | EC50 [6] [µM]
1 | inactive | 91 | 21.5 | C=CCc1ccc(OCC)c(-c2cc(N)c(O)c(CC=C)c2)c1 | – | – | – | –
2 | inactive | 118 | 20.4 | CCCc1ccc(OCC)c(-c2cc(N)c(O)c(CCC)c2)c1 | – | – | – | –
3 | – | 108 | 15.8 | CCCc1ccc(OC)c(-c2cc(N)c(O)c(CCC)c2)c1 | Active | Active | 52 | 62.2
4 | – | – | – | C=CCc1ccc(O)c(-c2ccc(O)c(CC=C)c2)c1 [HONOKIOL] | – | – | 78 | 76.2
5 | – | 142 | 5.3 | C=CCc1cc(NC(C)=O)c(O)c(-c2ccc(OC)c(CC=C)c2)c1 | – | – | 63 | 68.1
6 | – | 72 | 47.6 | C=CCc1ccc(OC)c(-c2cc(N)c(O)c(CC=C)c2)c1 | Active | Active | 59 | 144

Row | Compound | Activity [1] | Emax [2] [%] | EC50 [3] [µM] | Activity [4] | Activity [5] | Emax [1] [%] | EC50 [6] [µM]
7 | CCCc1cc(N)c(O)c(-c2ccc(OCC)c(CCC)c2)c1 | – | 93.7 | 14.4 | Active | Active | 29 | 33.2
8 | CCCc1ccc(OC)c(-c2cc(CCC)c(O)c(NC(C)=O)c2)c1 | inactive | 42.5 | 24.6 | – | – | – | –
9 | CCCc1cc(NC(C)=O)c(O)c(-c2ccc(OCC)c(CCC)c2)c1 | – | 123 | 1.8 | Active | Active | 32 | 6.9
